Holding throughout (assay type): biochemical
Experiment [1] concerns the target T1, PRMT8 (Homo sapiens, UniProt Q9NR22). In words: PRMT8 single-point radioactive methylation assay. Particulars: compared with the unmodified peptide.
The target in experiment [2] is human recombinant PRMT1 (Homo sapiens, UniProt Q99873). Briefly: PRMT1 single-point radioactive methylation assay. Particulars: compared with the unmodified peptide.
For experiment [3], the target named is T2, truncated PRMT3 (residues 211–531) (Homo sapiens, UniProt O60678). Briefly: PRMT3 steady-state kinetics, radioactive filter-binding methylation assay. The gist of the method:
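E. coli-expressed His-tagged PRMT3 (residues 211–531) was used. Reactions in 50 mM HEPES pH 8, 10 mM NaCl, 0.5 mM EDTA, 0.5 mM DTT contained 0.25–8 μM N-acetylated H4(1–20) peptide (unmodified, K5me or K5ac). Products were P81 filter-bound, washed with NaHCO3 pH 9 and scintillation-counted. Rates (product/[E] per min) were fitted to the Hill or Michaelis-Menten equation, at least duplicate.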

The target in experiment [4] is T2, truncated PRMT3 (residues 211–531). In words: PRMT3 single-point radioactive methylation assay. Particulars: 0.05 μM PRMT3, 5 μM [14C]-SAM, 10 μM peptide, 30 °C, 35 min.
Experiment [5] deals with T1, PRMT8. Briefly: PRMT8 steady-state kinetics, radioactive filter-binding methylation assay. Particulars: 0.05 μM PRMT8, 15 μM [14C]-SAM, 35 min, 30 °C; data not shown. The method in brief: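 Recombinant His-tagged PRMT8 was expressed in E. coli BL21(DE3) and Ni-NTA purified. Reactions were run in 50 mM HEPES pH 8, 10 mM NaCl, 0.5 mM EDTA, 0.5 mM DTT with 0.25–16 μM N-acetylated H4(1–20) peptide (unmodified, K5me or K5ac), initiated with enzyme. They were isopropanol-quenched, P81 filter-bound, washed with NaHCO3 pH 9 and scintillation-counted against [14C]-SAM reference. Rates were Hill-fitted, at least duplicate.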

Three substances from PMC5776680 (Biochemistry, 2017) can be followed below.

T2 sequence (O60678 211-531): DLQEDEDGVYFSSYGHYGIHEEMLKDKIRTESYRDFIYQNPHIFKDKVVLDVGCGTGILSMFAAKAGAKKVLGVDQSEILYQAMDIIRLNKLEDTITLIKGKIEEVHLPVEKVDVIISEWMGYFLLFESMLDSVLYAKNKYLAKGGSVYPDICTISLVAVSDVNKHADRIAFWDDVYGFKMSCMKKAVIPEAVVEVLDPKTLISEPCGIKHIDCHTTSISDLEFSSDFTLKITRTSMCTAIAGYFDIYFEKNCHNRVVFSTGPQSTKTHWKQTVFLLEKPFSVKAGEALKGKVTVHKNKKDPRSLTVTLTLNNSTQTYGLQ
T1 sequence (Q9NR22 whole entry): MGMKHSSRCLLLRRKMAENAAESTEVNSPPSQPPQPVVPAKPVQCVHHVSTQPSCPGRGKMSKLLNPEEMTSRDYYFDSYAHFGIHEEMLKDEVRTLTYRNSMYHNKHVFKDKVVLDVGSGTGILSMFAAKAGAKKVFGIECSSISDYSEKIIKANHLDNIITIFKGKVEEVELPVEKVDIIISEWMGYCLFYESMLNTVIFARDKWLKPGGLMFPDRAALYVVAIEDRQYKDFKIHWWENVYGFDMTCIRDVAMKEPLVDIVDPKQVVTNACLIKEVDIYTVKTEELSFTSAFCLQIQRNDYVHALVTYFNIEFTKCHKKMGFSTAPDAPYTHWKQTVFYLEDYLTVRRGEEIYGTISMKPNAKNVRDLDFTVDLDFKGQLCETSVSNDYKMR
Chain of human recombinant PRMT1 (Q99873 whole entry, the tested form may be a part): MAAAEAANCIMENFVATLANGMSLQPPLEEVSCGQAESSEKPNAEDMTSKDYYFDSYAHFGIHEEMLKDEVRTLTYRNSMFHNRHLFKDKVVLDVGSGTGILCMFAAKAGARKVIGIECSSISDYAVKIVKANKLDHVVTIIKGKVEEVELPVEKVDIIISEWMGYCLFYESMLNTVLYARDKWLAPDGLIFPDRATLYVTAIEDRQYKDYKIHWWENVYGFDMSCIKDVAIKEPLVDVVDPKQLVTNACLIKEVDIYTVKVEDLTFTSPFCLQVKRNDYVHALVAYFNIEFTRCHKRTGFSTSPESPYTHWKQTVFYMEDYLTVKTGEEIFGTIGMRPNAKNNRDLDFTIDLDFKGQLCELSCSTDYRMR

Turning to “Ac-H4(1-21): N-terminally acetylated histone H4 peptide, residues 1-21”, in experiment [1], the “effect of the modification on arginine methylation by PRMT8” value was “did not strongly affect arginine methylation”. For the same substance, the “effect of the modification on arginine methylation by PRMT1” value in experiment [2] is “did not strongly affect arginine methylation”.

“Ac-SGRGKacGGKGLGKGGAKRHRK [Ac-H4(1-20)K5ac]”: the “increase of K0.5 in comparison to Ac-H4(1-20)” value in experiment [3] (PRMT3, Hill fit) was determined as 2 fold.

Regarding “Ac-SGRGKmeGGKGLGKGGAKRHRK [Ac-H4(1-20)K5me]”, the “peptide concentration above which substrate inhibition appeared” value in experiment [3] (0.05 μM PRMT3, 15 μM [14C]-SAM, 35 min, 30 °C, data not shown) is “above 8 μM”; in experiment [5], “above 4 μM”. In addition, in experiment [3] (PRMT3, Hill fit), the “increase of kcat in comparison to Ac-H4(1-20)” value is given as 3 fold. The “catalytic efficiency higher than Ac-H4(1-20)” value in experiment [3] (PRMT3, kcat/K0.5) is given as roughly 4 fold. The “increase in arginine methylation in comparison to Ac-H4(1-20)” value in experiment [4] was “over 5 fold”.
